Experimental data as given in ChEMBL document CHEMBL5030505, “Assessment of NR4A Ligands That Directly Bind and Modulate the Orphan Nuclear Receptor Nurr1” (J Med Chem, 2020).
The source made the active and inactive calls. No cut-off for these calls is given here.

How the values were obtained:
Assay type in all cases: cell-based
[1] = biological target: Nuclear receptor subfamily 4 group A member 2 (Homo sapiens) (UniProt P43354); assay: Modulation of full length human Nurr1 expressed in PC12 cells co-transfected with RXRalpha and luciferase reporter plasmid harboring NBRE response element assessed as decrease in luciferase activity at 1.56 to 6.25 uM incubated for 18 by luciferase reporter gene assay; conditions: PC-12, filed as modulator, dose 1.56-6.25 µM, time 18.0 hrs
[2] = biological target: Nuclear receptor subfamily 4 group A member 2 (Homo sapiens) (UniProt P43354); assay: Modulation of full length human Nurr1 expressed in SKNBE(2) cells co-transfected with RXRalpha and luciferase reporter plasmid harboring NBRE response element assessed as decrease in luciferase activity at 1.56 to 6.25 uM incubated for 18 by luciferase reporter gene assay; conditions: SKNBE2, filed as modulator, dose 1.56-6.25 µM, time 18.0 hrs
PC-12 [3] = assay: Cytotoxicity against rat PC12 cells assessed as reduction in cell viability at 1.56 to 6.25 microM incubated for 18 hrs by Cell titer-glo assay; conditions: pc-12, 18 h, dose 1.56-6.25 µM
Summary of the method: (§1)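 Cells seeded 1.5 million per 10-cm dish; next day replated at 10,000 cells/well in 384-well format, 4 h, then ligand or vehicle (water, ethanol or DMSO by ligand) added in quadruplicate for 18 h; viability read by CellTiter-Glo luminescence. Mean ± s.e.m. (n=4), generally 2 independent experiments; one-way ANOVA versus vehicle.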

[4] = biological target: Nuclear receptor subfamily 4 group A member 2 (Homo sapiens) (UniProt P43354); assay: Modulation of full length human Nurr1 expressed in HEK293T cells co-transfected with luciferase reporter plasmid harboring NBRE response element assessed as decrease in luciferase activity at 1.56 to 6.25 uM incubated for 18 by luciferase reporter gene assay; conditions: filed as modulator, dose 1.56-6.25 µM, time 18.0 hrs
Summary of the method: (§2)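 Cells transfected (Lipofectamine 2000, 18 h) with full-length Nurr1 expression plasmid (2 μg) and 3xNBRE- or 3xNurRE-luciferase reporter (6 μg), no internal control normalisation; replated 10,000 cells/well, 4 h; ligand or vehicle in quadruplicate for 18 h; Britelite Plus luminescence as fold change over vehicle. Mean ± s.e.m. (n=4); one-way ANOVA versus vehicle.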

HEK-293T = assay: Cytotoxicity against human HEK293T cells assessed as reduction in cell viability at 1.56 to 6.25 microM incubated for 18 hrs by Cell titer-glo assay; conditions: dose 1.56-6.25 µM; summary of the method: as §1
[5] = biological target: Nuclear receptor subfamily 4 group A member 2 (Homo sapiens) (UniProt P43354); assay: Modulation of full length human Nurr1 expressed in HEK293T cells co-transfected with luciferase reporter plasmid harboring NBRE response element assessed as increase in luciferase activity at 1.56 to 6.25 uM incubated for 18 by luciferase reporter gene assay; conditions: filed as modulator, dose 1.56-6.25 µM, time 18.0 hrs; summary of the method: as §2
SK-N-BE(2) = assay: Cytotoxicity against human SKNBE(2) cells assessed as reduction in cell viability at 1.56 to 6.25 microM incubated for 18 hrs by Cell titer-glo assay; conditions: dose 1.56-6.25 µM; summary of the method: as §1
[6] = biological target: Nuclear receptor subfamily 4 group A member 2 (Homo sapiens) (UniProt P43354); assay: Modulation of full length human Nurr1 expressed in SKNBE(2) cells co-transfected with luciferase reporter plasmid harboring NBRE response element assessed as decrease in luciferase activity at 1.56 to 6.25 uM incubated for 18 by luciferase reporter gene assay; conditions: SKNBE2, filed as modulator, dose 1.56-6.25 µM, time 18.0 hrs; summary of the method: as §2
[7] = biological target: Nuclear receptor subfamily 4 group A member 2 (Homo sapiens) (UniProt P43354); assay: Modulation of full length human Nurr1 expressed in SKNBE(2) cells co-transfected with luciferase reporter plasmid harboring NurRE response element assessed as increase in luciferase activity at 1.56 to 6.25 uM incubated for 18 by luciferase reporter gene assay; conditions: SKNBE2, filed as modulator, dose 1.56-6.25 µM, time 18.0 hrs; summary of the method: as §2
[8] = biological target: Nuclear receptor subfamily 4 group A member 2 (Homo sapiens) (UniProt P43354); assay: Modulation of full length human Nurr1 expressed in HEK293T cells co-transfected with luciferase reporter plasmid harboring NurRE response element assessed as increase in luciferase activity at 1.56 to 6.25 uM incubated for 18 by luciferase reporter gene assay; conditions: filed as modulator, dose 1.56-6.25 µM, time 18.0 hrs; summary of the method: as §2
[9] = biological target: Nuclear receptor subfamily 4 group A member 2 (Homo sapiens) (UniProt P43354); assay: Modulation of full length human Nurr1 expressed in PC12 cells co-transfected with luciferase reporter plasmid harboring NurRE response element assessed as decrease in luciferase activity at 1.56 to 6.25 uM incubated for 18 by luciferase reporter gene assay; conditions: PC-12, filed as modulator, dose 1.56-6.25 µM, time 18.0 hrs; summary of the method: as §2
[10] = biological target: Nuclear receptor subfamily 4 group A member 2 (Homo sapiens) (UniProt P43354); assay: Modulation of full length human Nurr1 expressed in PC12 cells co-transfected with RXRalpha and luciferase reporter plasmid harboring NBRE response element assessed as increase in luciferase activity at 1.56 to 6.25 uM incubated for 18 by luciferase reporter gene assay; conditions: PC-12, filed as modulator, dose 1.56-6.25 µM, time 18.0 hrs
[11] = biological target: Nuclear receptor subfamily 4 group A member 2 (Homo sapiens) (UniProt P43354); assay: Modulation of full length human Nurr1 expressed in SKNBE(2) cells co-transfected with luciferase reporter plasmid harboring NBRE response element assessed as increase in luciferase activity at 1.56 to 6.25 uM incubated for 18 by luciferase reporter gene assay; conditions: SKNBE2, filed as modulator, dose 1.56-6.25 µM, time 18.0 hrs; summary of the method: as §2
[12] = biological target: Nuclear receptor subfamily 4 group A member 2 (Homo sapiens) (UniProt P43354); assay: Modulation of full length human Nurr1 expressed in HEK293T cells co-transfected with RXRalpha and luciferase reporter plasmid harboring NBRE response element assessed as increase in luciferase activity at 1.56 to 6.25 uM incubated for 18 by luciferase reporter gene assay; conditions: filed as modulator, dose 1.56-6.25 µM, time 18.0 hrs
PC-12 [13] = assay: Modulation of Gal4-fused VP16 expressed in PC12 cells co-transfected with UAS repoter gene assessed as decrease in luciferase activity at 1.56 to 6.25 uM incubated for 18 hrs by luciferase reporter gene assay; conditions: Human alphaherpesvirus 2, filed as modulator, dose 1.56-6.25 µM
Summary of the method: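 Constitutive control: cells transfected (Lipofectamine 2000) with Gal4-VP16 expression plasmid (2 μg) plus 5xUAS-luciferase reporter (2 μg), 18 h; replated 10,000 cells/well, 4 h; ligand or vehicle in quadruplicate for 18 h; luciferase read by Britelite Plus; signal as fold change over vehicle-treated cells. Mean ± s.e.m. (n=4); one-way ANOVA versus vehicle.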

[14] = biological target: Nuclear receptor subfamily 4 group A member 2 (Homo sapiens) (UniProt P43354); assay: Modulation of full length human Nurr1 expressed in SKNBE(2) cells co-transfected with RXRalpha and luciferase reporter plasmid harboring NBRE response element assessed as increase in luciferase activity at 1.56 to 6.25 uM incubated for 18 by luciferase reporter gene assay; conditions: SKNBE2, filed as modulator, dose 1.56-6.25 µM, time 18.0 hrs
[15] = biological target: Nuclear receptor subfamily 4 group A member 2 (Homo sapiens) (UniProt P43354); assay: Modulation of full length human Nurr1 expressed in HEK293T cells co-transfected with RXRalpha and luciferase reporter plasmid harboring NurRE response element assessed as increase in luciferase activity at 1.56 to 6.25 uM incubated for 18 by luciferase reporter gene assay; conditions: filed as modulator, dose 1.56-6.25 µM, time 18.0 hrs
PC-12 [16] = assay: Modulation of Gal4-fused VP16 expressed in PC12 cells co-transfected with UAS repoter gene assessed as decrease in luciferase activity at 5 to 100 uM incubated for 18 hrs by luciferase reporter gene assay; conditions: Human alphaherpesvirus 2, filed as modulator, dose 5-100 µM
Summary of the method: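 Cells in 10-cm dishes were transfected with Gal4-VP16 expression plasmid (2 μg) plus 5xUAS-luciferase reporter (2 μg) for 18 h. They were replated at 10,000 cells/well for 4 h, then given ligand or vehicle (water, ethanol or DMSO) in quadruplicate for 18 h. Luciferase was read with Britelite Plus. Fold change is versus vehicle-treated cells, with one-way ANOVA versus vehicle.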

PC-12 [17] = assay: Cytotoxicity against rat PC-12 cells assessed as reduction in cell viability at 5 to 100 uM incubated for 18 hrs by Cell titer-glo assay; conditions: pc-12, 18 h, dose 5-100 µM
Summary of the method: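 Cells seeded at 1.5 million per 10-cm dish. Next day they were replated at 10,000 cells/well and rested 4 h. Ligand or vehicle (water, ethanol or DMSO, by ligand) was added in dose-response format in quadruplicate. After 18 h, viability was read by CellTiter-Glo luminescence. Data are mean ± s.e.m., generally representative of 2 independent experiments. One-way ANOVA versus vehicle.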

Nuclear receptor subfamily 4 group A member 2 (Homo sapiens), sequence (P43354 whole entry): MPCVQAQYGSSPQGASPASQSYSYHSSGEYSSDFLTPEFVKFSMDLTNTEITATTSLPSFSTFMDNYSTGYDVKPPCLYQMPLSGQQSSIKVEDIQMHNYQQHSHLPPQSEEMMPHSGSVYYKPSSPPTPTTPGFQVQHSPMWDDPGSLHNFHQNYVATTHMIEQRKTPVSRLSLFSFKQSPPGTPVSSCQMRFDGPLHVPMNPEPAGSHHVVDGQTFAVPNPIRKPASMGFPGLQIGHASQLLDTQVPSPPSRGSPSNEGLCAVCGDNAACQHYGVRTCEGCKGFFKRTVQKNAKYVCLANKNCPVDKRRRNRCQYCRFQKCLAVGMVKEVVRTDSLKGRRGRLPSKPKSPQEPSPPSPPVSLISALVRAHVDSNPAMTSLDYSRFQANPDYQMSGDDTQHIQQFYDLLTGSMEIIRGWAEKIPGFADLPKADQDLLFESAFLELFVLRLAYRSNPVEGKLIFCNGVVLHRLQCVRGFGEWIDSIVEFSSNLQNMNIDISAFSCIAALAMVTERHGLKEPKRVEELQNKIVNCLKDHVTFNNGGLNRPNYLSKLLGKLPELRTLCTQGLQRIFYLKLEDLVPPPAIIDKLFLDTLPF

Row | SMILES | Activity [1] | Activity [2] | Activity (PC-12 [3]) | Activity [4] | Activity (HEK-293T) | Activity [5] | Activity (SK-N-BE(2)) | Activity [6] | Activity [7] | Activity [8] | Activity [9] | Activity [10] | Activity [11] | Activity [12] | Activity (PC-12 [13]) | Activity [14] | Activity [15] | Activity (PC-12 [16]) | Activity (PC-12 [17])
1 | CC1=C(O)C(=O)C=C2C1=CC=C1[C@@]2(C)CC[C@@]2(C)[C@@H]3C[C@](C)(C(=O)O)CC[C@]3(C)CC[C@]12C [CELASTROL] | Active | Active | Toxic | Active | Toxic | Active | Toxic | Active | Active | Active | Active | Active | Active | Active | Active | Active | Active |  | 
2 | CCCCCCCC(=O)c1c(O)cc(O)cc1CC(=O)OCC [CYTOSPORONE B] |  |  |  |  |  |  |  |  |  |  |  |  |  |  |  |  |  | Active | Toxic
